The source of these data is ChEMBL document CHEMBL1134313, “Synthesis and biological evaluation of myoseverin derivatives: microtubule assembly inhibitors” (J Med Chem, 2001).

In one data set the target is Tubulin (Bos taurus, UniProt Q6B856+Q862L2+Q862F3). Put plainly: Inhibition of tubulin polymerization using bovine brain tubulin. Type of data set: functional.
The subject of data set [1] is U-937. Kind of data set: Growth inhibition of human U937 cells. Type of data set: functional. Put shortly:
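Proliferating U937 human leukemic cells were exposed to the compounds. Potency is reported as GI50, the concentration giving 50% growth inhibition. Toxicity was checked separately at up to 100 µM, as LC50.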

In data set [2] the test system is U-937. Put plainly: Toxicity towards human U937 cells. It counts as cell-based.

A word on the IC50: it is the point on the concentration scale where inhibition reaches its midpoint. A lower IC50 goes with greater potency in that assay. The GI50 is the concentration giving 50% growth inhibition. Low values mean greater sensitivity of the cells, high ones lower sensitivity of the cells. In turn, `COc1ccc(CNc2nc(NCc3ccc(OC)cc3)c3ncn(C4CCCC4)c3n2)cc1` came in with an IC50 against Tubulin of 3 µM. For the same compound, it took 2 µM to inhibit growth in the data set with U-937 [1] by half (GI50).
Compound `COc1ccc(CNc2nc(NCc3ccc(OC)cc3)c3ncn(C4CCOC4)c3n2)cc1` (stereo unspecified) yielded an IC50 at Tubulin of 5 µM. The compound also displayed a GI50 with U-937 [1] of 4 µM.
In the same order, the values of `COc1ccc(CNc2nc(NCc3ccc(OC)cc3)c3ncn(C4CCC4)c3n2)cc1` are 5 µM and 5 µM.
For orientation: LC50 means the concentration lethal to half of the exposed cells or organisms. Low values mean a more lethal substance, high ones a less lethal substance. In turn, `COc1ccc(CNc2nc(NCc3ccc(OC)cc3)c3ncn(C4CCNCC4)c3n2)cc1` yielded an IC50 against Tubulin of 5 µM. The same compound had a GI50 in the data set with U-937 [1] of 6 µM. In the data set on U-937 [2], this compound gave an LC50 of 40 µM.
In turn, `COc1ccc(CNc2nc(NCc3ccc(OC)cc3)c3ncn(C)c3n2)cc1` showed an IC50 at Tubulin of 25 µM. The GI50 in the data set with U-937 [1] worked out at 12 µM.
On Tubulin, `CCn1cnc2c(NCc3ccc(OC)cc3)nc(NCc3ccc(OC)cc3)nc21` registered an IC50 of 25 µM. Besides, it took 6 µM to inhibit growth in the data set on U-937 [1] by half (GI50).
For the compound `COc1ccc(CNc2nc(NCc3ccc(OC)cc3)c3ncn(C4CCCCC4)c3n2)cc1`, the 50% inhibitory concentration (IC50) against Tubulin was 2 µM. Moreover, growth in the data set with U-937 [1] was halved (GI50) at 0.2 µM.
The corresponding values for `COc1ccc(CNc2nc(NCc3ccc(OC)cc3)c3ncn(C4CCC(O)CC4)c3n2)cc1` (stereo unspecified) are 3 µM and 2 µM.
In turn, `COc1ccc(CNc2nc(NCc3ccc(OC)cc3)c3[nH]cnc3n2)cc1` registered an IC50 against Tubulin of 50 µM. The GI50 in the data set with U-937 [1] is 18 µM.
`COc1ccc(CNc2nc(NCc3ccc(OC)cc3)c3ncn(C(C)C)c3n2)cc1` [MYOSEVERIN] returned an IC50 against Tubulin of 8 µM. In the data set with U-937 [1], this compound gave a GI50 of 4 µM.
